Test results as given in ChEMBL document CHEMBL1129055, “Synthesis, in vitro antiviral evaluation, and stability studies of bis(S-acyl-2-thioethyl) ester derivatives of 9-[2-(phosphonomethoxy)ethyl]adenine (PMEA) as potential PMEA prodrugs with improved oral bioavailability” (J Med Chem, 1996).

Assays:
[1] = Half-life in culture medium.; format: ADME
Vero [2] = assay: (§1) Compound was tested for antiviral activity against the Vero cells infected with HSV-1.; format: functional, cell-based; settings: Chlorocebus sabaeus
Procedure, shortened: (§2)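 Confluent cells in MEM with 5% FBS infected with 100 CCID50 virus (HSV-1 strain F or HSV-2 strain G) for 1 h at 37 °C, then exposed to compound from 1 mM to 1 uM. Cytopathic effect scored daily. EC50 is the concentration that reduces CPE by 50% once CPE is complete in untreated infected controls.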

MT4 [3] = assay: (§3) Compound was tested for antiviral activity against the MT-4 cell lines infected with HIV-1.; format: functional, cell-based; settings: Homo sapiens
Procedure, shortened: (§4)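 MT-4 cells infected with 50 TCID50 HIV-1 IIIB for 30 min, washed twice, then cultured 5 days with graded compound concentrations. Protection from virus-induced cytopathogenicity read by MTT reduction to formazan. EC50 taken from median effect plot of dose-effect data.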

MRC5 [4] = assay: (§5) Compound was tested for antiviral activity against the MRC-5 cells infected with HSV-1.; format: functional; settings: Homo sapiens; procedure, shortened: as §2
CEM-SS [5] = assay: (§6) Compound was tested for antiviral activity against the CEM-SS cell lines infected with HIV-1.; format: functional; settings: Homo sapiens
[6] = Percent decomposition in water at specified pH 7.2; settings: buffer
[7] = Partition coefficient (logP); format: physicochemical; settings: octanol/water
Procedure, shortened: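 Octanol/water partition coefficient (logP) determined by HPLC using a microscale method adapted from earlier work on nucleoside analogues.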

Vero [8] = assay: as §1; format: functional; settings: Chlorocebus sabaeus
MT4 [9] = assay: as §3; format: functional; settings: Homo sapiens; procedure, shortened: as §4
MRC5 [10] = assay: as §5; format: functional, cell-based; settings: Homo sapiens; procedure, shortened: as §2
MRC5 [11] = assay: Compound was tested for antiviral activity against the MRC-5 cells infected with HSV-2.; format: functional, cell-based; settings: Homo sapiens; procedure, shortened: as §2
CEM-SS [12] = assay: as §6; format: functional, cell-based; settings: Homo sapiens
Procedure, shortened: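 CEM-SS cells infected with 100 TCID50 HIV-LAI for 30 min, unbound virus removed by two washes, then cultured 5 days with graded compound concentrations. Virus production quantified as reverse transcriptase activity in culture supernatant. EC50 derived from median effect plot of dose-effect data.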

Vero [13] = assay: Compound was tested for antiviral activity against the Vero cells infected with HSV-2; format: functional, cell-based; settings: Chlorocebus sabaeus; procedure, shortened: as §2
[14] = Half-life in RPMI1640 medium.; format: ADME

CC(C)(C)C(=O)SCCOP(=O)(O)COCCn1cnc2c(N)ncnc21 gave a half-life [1] of 230 h.

CC(=O)SCCOP(=O)(O)COCCn1cnc2c(N)ncnc21 showed a half-life [1] of 19.2 h.

In the case of CC(C)C(=O)SCCOP(=O)(O)COCCn1cnc2c(N)ncnc21, the half-life [1] is reported as 28.8 h.

CC(C)C(=O)SCCOP(=O)(COCCn1cnc2c(N)ncnc21)OCCSC(=O)C(C)C showed an EC50 (Vero [2]) of 1.35 µM, an EC50 (MT4 [3]) of 0.51 µM and a CC50 (MRC5 [4]) of 30.2 µM. It also gave a CC50 (CEM-SS [5]) of 13 µM, a percent decomposition [6] of 1.6% and a logP ([7]; read-out: logP) of 2.31. The CC50 (Vero [8]) was 23 µM, the CC50 (MT4 [9]) was 3.8 µM and the EC50 (MRC5 [10]) was 1.69 µM. The EC50 (MRC5 [11]) was 1.2 µM, the EC50 (CEM-SS [12]) was 0.09 µM and the half-life [1] was 8.3 h. The EC50 (Vero [13]) was 1.14 µM.

In the case of CC(=O)SCCOP(=O)(COCCn1cnc2c(N)ncnc21)OCCSC(C)=O, the half-life [14] is reported as > 24 h, the EC50 (Vero [2]) is reported as 14.2 µM and the EC50 (MT4 [3]) is reported as 1.1 µM. The CC50 (MRC5 [4]) was 148 µM, the CC50 (CEM-SS [5]) was 23 µM and the percent decomposition [6] was 4%. The logP ([7]; read-out: logP) was 0.32, the CC50 (Vero [8]) was 126 µM and the CC50 (MT4 [9]) was 7.6 µM. The EC50 (MRC5 [10]) was 12.6 µM, the EC50 (MRC5 [11]) was 8.9 µM and the EC50 (CEM-SS [12]) was 0.1 µM. For the same compound, the half-life [1] was 3.7 h and the EC50 (Vero [13]) was 10.2 µM.

Compound CC(C)(C)C(=O)SCCOP(=O)(COCCn1cnc2c(N)ncnc21)OCCSC(=O)C(C)(C)C has an EC50 (Vero [2]) of 1.07 µM, an EC50 (MT4 [3]) of 0.65 µM and a CC50 (MRC5 [4]) of 48.5 µM. For the same compound, the CC50 (CEM-SS [5]) was 5.8 µM, the percent decomposition [6] was 3% and the logP ([7]; read-out: logP) was 3.41. It also gave a CC50 (Vero [8]) of 36.8 µM, a CC50 (MT4 [9]) of 15 µM and an EC50 (MRC5 [10]) of 1.43 µM. It also gave an EC50 (MRC5 [11]) of 0.97 µM, an EC50 (CEM-SS [12]) of 0.03 µM and a half-life [1] of 81.6 h. For the same compound, the EC50 (Vero [13]) was 1.12 µM.

For Nc1ncnc2c1ncn2CCOCP(=O)(OCCSSCCO)OCCSSCCO, the half-life [14] was > 24 h, the EC50 (Vero [2]) was 22.3 µM and the EC50 (MT4 [3]) was 6.9 µM. The CC50 (MRC5 [4]) was > 100 µM, the CC50 (CEM-SS [5]) was 67 µM and the percent decomposition [6] was 13.9%. The logP ([7]; read-out: logP) was 0.21, the CC50 (Vero [8]) was > 100 µM and the CC50 (MT4 [9]) was 50 µM. For the same compound, the EC50 (MRC5 [10]) was 32.3 µM, the EC50 (MRC5 [11]) was 26.5 µM and the EC50 (CEM-SS [12]) was 2 µM. It also gave a half-life [1] of 38.4 h and an EC50 (Vero [13]) of 27.4 µM.

Nc1ncnc2c1ncn2CCOCP(=O)(OCCSC(=O)c1ccccc1)OCCSC(=O)c1ccccc1 showed an EC50 (Vero [2]) of 2.56 µM, an EC50 (MT4 [3]) of 0.41 µM and a CC50 (MRC5 [4]) of 18.7 µM. The CC50 (CEM-SS [5]) was 3.9 µM, the percent decomposition [6] was 1.7% and the logP ([7]; read-out: logP) was 3.93. It also gave a CC50 (Vero [8]) of 12.7 µM, a CC50 (MT4 [9]) of 2.4 µM and an EC50 (MRC5 [10]) of 3.48 µM. It also gave an EC50 (MRC5 [11]) of 4.75 µM, an EC50 (CEM-SS [12]) of 0.05 µM and a half-life [1] of 25.7 h. The EC50 (Vero [13]) was 2.89 µM.

In the case of Nc1ncnc2c1ncn2CCOCP(=O)(O)OCCSC(=O)c1ccccc1, the half-life [1] is reported as 64.8 h.

CC(C)(C)C(=O)OCOP(=O)(COCCn1cnc2c(N)ncnc21)OCOC(=O)C(C)(C)C [ADEFOVIR DIPIVOXIL] gave a half-life [14] of 5 h, an EC50 (Vero [2]) of 0.87 µM and an EC50 (MT4 [3]) of 0.08 µM. For the same compound, the CC50 (MRC5 [4]) was 15.7 µM, the CC50 (CEM-SS [5]) was 4.4 µM and the percent decomposition [6] was 32.7%. It also gave a logP ([7]; read-out: logP) of 2.48, a CC50 (Vero [8]) of 22.6 µM and a CC50 (MT4 [9]) of 0.74 µM. It also gave an EC50 (MRC5 [10]) of 1.23 µM, an EC50 (MRC5 [11]) of 0.91 µM and an EC50 (CEM-SS [12]) of 0.04 µM. The half-life [1] was 5 h and the EC50 (Vero [13]) was 1.15 µM.

With Nc1ncnc2c1ncn2CCOCP(=O)(O)O [ADEFOVIR] the EC50 (Vero [2]) was 38.5 µM, the EC50 (MT4 [3]) was > 10 µM and the CC50 (MRC5 [4]) was > 100 µM. For the same compound, the CC50 (CEM-SS [5]) was > 10 µM, the logP [7] was -4.11 and the CC50 (Vero [8]) was > 100 µM. The CC50 (MT4 [9]) was > 10 µM, the EC50 (MRC5 [10]) was 29.7 µM and the EC50 (MRC5 [11]) was 33.5 µM. For the same compound, the EC50 (CEM-SS [12]) was 0.42 µM and the EC50 (Vero [13]) was 32.7 µM.
